Screens as filed in PubChem.
OX1R antag-1 – antagonists of human orexin 1 receptor (OX1R). hit rate 1.8% among 330,000. Orexin/Hypocretin receptor type 1 (Homo sapiens), O43613. OX1R-expressing cells, FRET antagonist read-out. inhibition, % at 6.6 µM. AID 485270, 2010; in the data active = inhibition mostly above about 38%, no sharp cut-off; inactive = mostly below about 40%;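 also: 0% = agonist challenge alone and 100% = reference antagonist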
OX1R antag-2 – OX1R (HCRTR1) antagonists, primary screen, fluorescence, CHO/OX1R cells, Fluo-8 calcium, orexin A; Orexin/Hypocretin receptor type 1 (Homo sapiens), O43613; Fluo-8 calcium fluorescence; inhibition, % at 5 µM; hit rate 0.43% among 330,000; AID 434989, 2010;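 active = inhibition above its plate's threshold, mean inhibition of all tested compounds on the plate plus 3 SD, cut at about 37% in these data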;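 also: 0% = orexin A challenge wells and 100% = SB-334867-A antagonist wells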
TAAR1 antagonist – human TAAR1 antagonists, primary screen, Fluo-8 calcium fluorescence, CHO RD-HGA16 cells; hit rate 1.5% among 360,000; antagonist; Trace amine-associated receptor 1 (Homo sapiens), Q96RJ0; AID 624466, 2012; inhibition, % at 3 µM;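 active = inhibition above a per-plate cutoff, the mean inhibition of test compounds on that plate plus 3 SD, cut at about 49% in these data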;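 also: 0% = DMSO plus EC80 beta-PEA response and 100% = DMSO alone without agonist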
Target sequence (Q96RJ0 whole entry, looked up): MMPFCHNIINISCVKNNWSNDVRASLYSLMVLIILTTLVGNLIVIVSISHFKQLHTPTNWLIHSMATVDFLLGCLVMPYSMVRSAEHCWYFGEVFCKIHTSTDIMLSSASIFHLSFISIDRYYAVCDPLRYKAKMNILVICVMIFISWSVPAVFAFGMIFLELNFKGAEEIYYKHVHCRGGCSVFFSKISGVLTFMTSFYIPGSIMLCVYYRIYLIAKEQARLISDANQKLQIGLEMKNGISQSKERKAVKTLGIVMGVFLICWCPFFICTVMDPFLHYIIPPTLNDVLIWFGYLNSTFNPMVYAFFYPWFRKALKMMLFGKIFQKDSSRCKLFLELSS
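Material: CHO RD-HGA16 cells bearing hTAAR1; compound dosing: one-point dosing, 3 µM nominal final; schedule: dye loading 75 min at 37 °C, then 30 min room temperature; measured by: calcium fluorescence with Fluo-8; control set: vehicle and agonist controls; replication: n of 1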
CHO parental Ca – ATP-evoked calcium signal inhibitors, parental CHO, primary screen, counter-screen for OX1R antagonist project, cell-based, fluorescence, Fluo-8 calcium dye; parental CHO-K1, ATP-induced calcium, Fluo-8 fluorescence; hit rate 0.63% among 330,000; inhibition, % at 5.6 µM;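 active = inhibition above that plate's mean sample inhibition plus 3 SD, cut at about 26% in these data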;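 also: 0% = ATP-challenged DMSO wells and 100% = DMSO wells without ATP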
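Material – parental CHO cells · Reagent – ATP stimulus · Compound – single nominal dose of 5.6 µM per compound · Detection – Fluo-8 fluorescence · Read-out basis – percent inhibition of calcium signal · Controls – ATP-challenged DMSO wells low, unchallenged DMSO wells high · Repeats – no replicates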
TAAR1 agonist – human TAAR1 agonists, primary screen, Fluo-8 calcium fluorescence, CHO RD-HGA16 cells; Trace amine-associated receptor 1 (Homo sapiens), Q96RJ0; vehicle wells 0%, saturating PEA agonist 100%; activation, % at 3 µM; hit rate 0.99% among 360,000;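 active = activation above the mean activation of all test compounds in the run plus 3 SD, cut at about 38% in these data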
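System: CHO-derived RD-HGA16 cells with stable Gα16 and human TAAR1. Times: 17-24 h plating, Fluo-8 75 min 37 °C, 30 min RT. Measured by: calcium-sensitive Fluo-8 signal, excitation 470-495, emission 515-575 nm. Read-out basis: % activation relative to PEA EC100 response. Control set: DMSO and PEA EC100. Repeats: no replicates (n 1).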
GPR7 antag – GPR7 receptor antagonists, primary screen, cell-based, fluorescence, single concentration; GPR7-expressing cells, fluorescence antagonist assay; inhibition, % at 4.4 µM; hit rate 1.1% among 290,000; Neuropeptides B/W receptor type 1 (Homo sapiens), P48145; AID 1861, 2009; in the data active = inhibition above about 16%, passing the limit was not always enough;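 also: cells stimulated with the agonist NPW; 0% = agonist with vehicle and 100% = vehicle without agonist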
TAAR1 ag conf – human TAAR1 agonists, retest of hits, confirmation, Fluo-8 calcium fluorescence, CHO RD-HGA16 cells | activation, % at 3 µM | scaled: DMSO 0%, maximal phenethylamine 100% | hit rate 82% among 2,400 | shares compounds with TAAR1 agonist;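 active = activation above a cutoff set at the run's mean compound activation plus 3 SD, cut at about 39% in these data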
Ga16 ag counter – nonselective calcium mobilization agonists, CHO-Ga16 cells, counter-screen for hTAAR1 agonist project, cell-based, fluorescence, CHO-Ga16 parental line; AID 651787, 2012; shares compounds with TAAR1 agonist; activation, % at 3 µM; Fluo-8 calcium fluorescence; normalized to maximal ATP response, DMSO zero; hit rate 50% among 2,400;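 active = activation above the run cutoff, the mean activation over all tested wells plus 3 SD, cut at about 12% in these data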;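 also: 0% = DMSO wells and 100% = maximal ATP response on the peak over basal ratio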
TAAR1 desens – TAAR1 desensitization by agonist hits, confirmation, counter-screen for TAAR1 agonist project, cell-based, fluorescence, tachyphylaxis. shares compounds with TAAR1 agonist. CHO RD-HGA16 hTAAR1, Fluo-8 calcium, beta-PEA response inhibition. inhibition, % at 3 µM. hit rate 46% among 2,400;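 active = inhibition above the run cutoff, the mean inhibition of all test compounds plus 3 SD, cut at about 49% in these data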;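 also: beta-PEA stimulus applied at its EC80; loss of beta-PEA calcium signal after compound pretreatment read as receptor desensitization; 0% = DMSO with beta-PEA at EC80 and 100% = DMSO alone without agonist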
Ga16 nonsel ant – inhibition of ATP-evoked calcium response in CHO-Ga16 cells, counter-screen for TAAR1 agonist project, cell-based, fluorescence | shares compounds with TAAR1 agonist | CHO-Ga16 ATP-induced calcium, Fluo-8 fluorescence | inhibition, % at 3 µM | hit rate 39% among 2,400;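 active = inhibition above the plate's mean compound inhibition plus 3 SD, computed per plate, cut at about 22% in these data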;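 also: 0% = EC80 ATP with DMSO and 100% = DMSO wells without ATP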
Active calls of the source: *. Rows were chosen to be rich in hits. Some 4.6% of all compounds tested hit in one or more screens of this group.

CC(C)[C@H](NC(=O)C1CC1)C(=O)N1CCC[C@H]1C(=O)NCCc1ccccc1Cl was read as TAAR1 antagonist 69*, TAAR1 agonist 62*, TAAR1 ag conf 92*, Ga16 ag counter 2, TAAR1 desens 90* and Ga16 nonsel ant -2.
COc1ccc2c(c1)C1(C)CC(C)(C)N2C(=O)N1c1ccccc1 (stereo not drawn) was read as OX1R antag-1 4, OX1R antag-2 -40, TAAR1 antagonist 11, CHO parental Ca -26, TAAR1 agonist 44*, GPR7 antag -17, TAAR1 ag conf 16, Ga16 ag counter 8, TAAR1 desens 3 and Ga16 nonsel ant 10.
CN(CC(=O)NCC1CCCO1)S(=O)(=O)c1ccc2ccccc2c1 (stereo not drawn) was read as TAAR1 antagonist 0 and TAAR1 agonist 0.
Cc1cc(/C=C2\C(=N)N3N=C(c4ccco4)SC3=NC2=O)c(C)n1Cc1ccccc1 was read as OX1R antag-1 10, OX1R antag-2 104*, TAAR1 antagonist 103*, CHO parental Ca 41*, TAAR1 agonist 130*, GPR7 antag 2, TAAR1 ag conf 107*, Ga16 ag counter 79*, TAAR1 desens 104* and Ga16 nonsel ant 91*.
Screening Cc1cccc(CC2CC(=O)N(c3ccc(C)cc3Br)C2=O)c1 (stereo not drawn) returned OX1R antag-1 19, OX1R antag-2 -13, TAAR1 antagonist 14, CHO parental Ca -4, TAAR1 agonist 6 and GPR7 antag -7.
For Nc1nonc1-n1nnc(C(=O)N/N=C/c2ccc3c(c2)OCO3)c1-c1ccccc1 the results were OX1R antag-1 29, OX1R antag-2 -17, TAAR1 antagonist 7, CHO parental Ca -22, TAAR1 agonist 75*, GPR7 antag -8, TAAR1 ag conf 45*, Ga16 ag counter 26*, TAAR1 desens 16 and Ga16 nonsel ant 11.
Screening CC(C)(C)OC(=O)Nc1ccccc1-n1nnnc1C(C(=O)c1ccc(F)cc1)N1CCN(c2ccccn2)CC1 (stereo not drawn) returned TAAR1 antagonist -19 and TAAR1 agonist -2.
`COc1cc2c(cc1OC)C(C(=O)O)C(c1ccc3c(c1)OCO3)N(C)C2=O` (stereo not drawn) gave TAAR1 antagonist -8 and TAAR1 agonist 0.
